This is a sample that favours compounds with a hit; in the whole collection about 2.2% have one here.
PvdQ inh = P. aeruginosa PvdQ acylase inhibition. purified PvdQ acylase, fluorescence plate reader. inhibition, % at 10 µM. 0.063% of 340,000 active. AID 488965; in the data active = inhibition above about 30%, passing the limit was not always enough
FN deposition inh = fibronectin deposition inhibition; AH1F fibroblasts, Alexa488-fibronectin deposition fluorescence, overnight; inhibition, % at 12.6 µM; 0.086% of 350,000 active;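 active = mean inhibition across replicates of 30% or more, regardless of how many single replicates reach that level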
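Material: AH1F fibroblast monolayer depositing Alexa488-labelled fibronectin into matrix | Input: 10000 AH1F cells/well | Medium: DMEM plus 2% serum, read in PBS | Reagent: Alexa488-fibronectin, 24 nM final in well | Compound dosing: One dose per compound, pinned | Schedule: 1 h adhesion, overnight exposure | Measured by: Fluorescence at 485 nm excitation, 525 nm emission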
PDI inh = inhibitors of human protein disulfide isomerase; PDI insulin aggregation turbidity, A650, 90 min; inhibition, % at 10 µM; 0.052% of 350,000 active; AID 588391;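 active = mean inhibition across replicates of 30% or more, whatever share of single replicates reach that level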
Target sequence (P07237 whole entry, looked up): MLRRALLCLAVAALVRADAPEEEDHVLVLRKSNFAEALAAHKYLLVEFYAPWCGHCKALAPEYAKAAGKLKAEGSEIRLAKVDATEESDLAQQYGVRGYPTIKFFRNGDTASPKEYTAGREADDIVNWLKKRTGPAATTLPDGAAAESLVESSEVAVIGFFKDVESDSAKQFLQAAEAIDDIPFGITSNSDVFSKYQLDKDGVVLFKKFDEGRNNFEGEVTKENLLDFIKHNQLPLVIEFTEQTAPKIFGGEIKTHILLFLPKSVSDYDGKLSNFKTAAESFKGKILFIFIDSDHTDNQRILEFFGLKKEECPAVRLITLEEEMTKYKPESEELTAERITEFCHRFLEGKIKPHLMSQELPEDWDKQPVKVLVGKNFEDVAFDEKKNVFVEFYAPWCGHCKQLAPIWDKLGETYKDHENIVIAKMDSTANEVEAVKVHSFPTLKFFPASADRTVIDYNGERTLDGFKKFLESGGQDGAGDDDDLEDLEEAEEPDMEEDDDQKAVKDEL
HIV Env fusion = inhibitors of HIV Env-mediated cell fusion; HeLa-JRFL Env/CEM21 cell fusion, luciferase; inhibition, % at 12.3 µM; 1.1% of 360,000 active;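 active = mean replicate inhibition score of at least 50 and every replicate individually at or above 50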
Ecoli rRNA inh = inhibits bacterial ribosomal RNA function over humanized ribosomes; E. coli WT GFP vs humanized-ribosome RFP mutants, fluorescence, 24 h; stronger effect = lower value; DMSO median 0, no signal -100; GFP signal change (wild-type ribosome), % (no concentration beside the values); 1.6% of 350,000 active;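 active = significant combined selectivity score with lowered wild-type GFP, culture density cut under 30%, mutant RFP and density less affected; inactive = any of these conditions unmet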
ERp5 block = blocks human ERp5 reductase activity on insulin. AID 651711. 0.05% of 350,000 active. Q15084. inhibition, % at 9.99 µM. ERp5 insulin aggregation, absorbance 650 nm, 90 min;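 active = mean replicate inhibition above about 25%, with every replicate also reaching it, limit read from the data, passing the limit was not always enough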
Large screens that a line does not name were inactive; [ ] = remark or other dose.

CCC(C)(C)NC(=S)Nc1ccc(-c2nc3ccc(C)cc3s2)cc1	none (no result: Ecoli rRNA inh)
C[C@@H]1CCCCO[C@@H](CN(C)S(=O)(=O)c2cccs2)[C@@H](C)CN([C@@H](C)CO)C(=O)c2cc(NS(C)(=O)=O)ccc2O1	none (no result: PvdQ inh, FN deposition inh, PDI inh)
Cc1nc([N+](=O)[O-])c(Br)n1CC(=O)c1cccc([N+](=O)[O-])c1	Ecoli rRNA inh -39
CCN(C1CCCCC1)S(=O)(=O)c1ccc(C(=O)O)cc1	none (no result: Ecoli rRNA inh, ERp5 block)
Cc1oc(-c2ccc(Cl)cc2)cc1C(=O)/C(C#N)=C/Nc1ccccc1	Ecoli rRNA inh -25
CC1=Nc2ccccc2N=C(NC(=O)CSC(=S)N2CCN(C)CC2)C1c1ccccc1 (stereo unspecified)	none
CC[n+]1c(/C=C/c2ccc(OC(C)=O)c(OC)c2)ccc2ccccc21	Ecoli rRNA inh -13.8
O=C(Nc1ccccc1Cl)N1C[C@H]2[C@@H](c3ccccc31)[C@H](CO)N2Cc1ccccc1	Ecoli rRNA inh -23 (no result: PvdQ inh, FN deposition inh, PDI inh, HIV Env fusion)
C[C@H]1CN([C@@H](C)CO)C(=O)c2cccc(NC(=O)Nc3ccc4c(c3)OCO4)c2O[C@H]1CN(C)S(=O)(=O)c1ccc(Cl)cc1	none (no result: PvdQ inh, FN deposition inh, PDI inh, HIV Env fusion)
CN(Cc1ccccc1)S(=O)(=O)c1ccc(S(=O)(=O)N(Cc2ccc(F)cc2)C2CCCC2)cc1	HIV Env fusion 58 (no result: Ecoli rRNA inh, ERp5 block)
Cc1ccc(C)c(S(=O)(=O)N2CCN(C(=O)c3ccc4ccccc4n3)CC2)c1	none (no result: HIV Env fusion)
COc1ccc(NC(=O)C2CCCN2C(=O)NC2CCCCC2)cc1OC (stereo unspecified)	none (no result: Ecoli rRNA inh, ERp5 block)
N#Cc1ccc(C(=O)N2CCC3CC2c2cc(N4CCCCC4)ccc23)cc1 (stereo unspecified)	Ecoli rRNA inh -33 (no result: PvdQ inh)
CSc1ccccc1NC(=O)CN(C)CC(=O)Nc1ccc(S(=O)(=O)N2CCCC2)cc1	none (no result: FN deposition inh)
CCN(CC(=O)Nc1ccc2c(c1)OCCO2)C(=O)CC1CCCC1	PDI inh 32.9 (no result: Ecoli rRNA inh, ERp5 block)
CC(Sc1nc(O)c(-c2ccccc2)c(=O)[nH]1)C(=O)Nc1ccc(Cl)cc1 (stereo unspecified)	Ecoli rRNA inh -24
CCN(c1ccccc1)S(=O)(=O)c1ccc2c(c1)N(C(C)=O)CCS2	Ecoli rRNA inh -25.9
CCCNC(=O)Nc1ccc2c(c1)OC[C@@H](C)N(C(=O)c1ccccc1F)C[C@@H](C)[C@@H](OC)CN(C)C2=O	none (no result: PvdQ inh, PDI inh, HIV Env fusion)
COc1cc(O)c(C(CCN2CCCC2)c2ccc(N(C)C)cc2)c(OC)c1 (stereo unspecified)	none
Cc1n[nH]c(C)c1Sc1ccccc1N=Cc1cc(Cl)cc([N+](=O)[O-])c1O	none (no result: FN deposition inh, HIV Env fusion, Ecoli rRNA inh, ERp5 block)
CN1c2ccc(C3=CCCCC3)cc2[C@@H]2[C@@H](CCN2S(=O)(=O)c2ccccc2)[C@@H]1CO	none (no result: PvdQ inh, PDI inh, HIV Env fusion)
CCCN(CCC)C1=CC(=[N+]2CCCC2)CC(C)(C)C1	Ecoli rRNA inh -47
COC1=C(Br)C(=O)c2ncccc2C1=O	PDI inh 47.1
Cc1nc([N+](=O)[O-])c(Br)n1CC(=O)c1ccc(F)cc1	Ecoli rRNA inh -33
COC(OC)c1ccc(C#N)c(SCc2ccc(C)cc2)n1	Ecoli rRNA inh -29
C[C@@H]1CN([C@@H](C)CO)C(=O)c2cccc(NS(C)(=O)=O)c2O[C@@H]1CN(C)C(=O)Nc1ccc2c(c1)OCO2	none (no result: PvdQ inh, FN deposition inh, PDI inh)
CC(C)NC(=O)N(C)C[C@H]1Oc2ncc(C#CC3(O)CCCC3)cc2C(=O)N([C@@H](C)CO)C[C@@H]1C	none (no result: PvdQ inh, PDI inh)
Cc1noc(C)c1NC(=O)N[C@H]1CC[C@@H](CC(=O)NCCCN(C)C)O[C@@H]1CO	none (no result: PvdQ inh, PDI inh)
Cc1ccc(-c2ccc3c(c2)O[C@@H](CN(C)C(=O)C2CC2)[C@H](C)CN([C@H](C)CO)S3(=O)=O)cc1	none (no result: PvdQ inh, PDI inh)
Cc1noc(C)c1NC(=O)N1C[C@H](O)COC[C@H]2O[C@@H](CC(=O)N[C@H]3CCN(Cc4ccccc4)C3)CC[C@@H]21	none (no result: PvdQ inh, PDI inh, HIV Env fusion, ERp5 block)

Screening data: PubChem BioAssay, Broad Institute
